For assay [1], the target named is Bcl-2-like protein 1 (Homo sapiens, UniProt Q07817). As to the kind of experiment: Displacement of FITC-Bak-BH3 peptide from Bcl-xL (unknown origin) incubated for 1.5 hrs by FPA competition assay. The procedure, abridged:
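Compounds were added as a 10-point, 3-fold serial dilution and incubated 1.5 h at room temperature. IC50 came from a four-parameter fit of the anisotropy change, was converted to Ki, and duplicate values were averaged.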

Assay [2] addresses T1, Induced myeloid leukemia cell differentiation protein Mcl-1 (Homo sapiens, UniProt Q07820). In words: Displacement of FITC-Bak-BH3 peptide from Mcl-1 (unknown origin) incubated for 1.5 hrs by FPA competition assay.
The target of assay [3] is Apoptosis regulator Bcl-2 (Homo sapiens, UniProt P10415). As to the kind of experiment: Displacement of FITC-Bak-BH3 peptide from Bcl-2 (unknown origin) incubated for 1.5 hrs by FPA competition assay. The procedure, abridged:
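Compounds were added as a 10-point, 3-fold serial dilution and incubated 1.5 h at room temperature. The anisotropy change was fitted to a four-parameter variable-slope curve for IC50, converted to Ki, and duplicates were averaged.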

The target in assay [4] is T1, Induced myeloid leukemia cell differentiation protein Mcl-1. In words: Binding affinity to GST-tagged Mcl-1 (unknown origin) incubated for 60 mins by TR-FRET-binding affinity assay.

Each structure is given as a SMILES string. pKi: −log10 of the molar value.

T1 sequence (Q07820 whole entry): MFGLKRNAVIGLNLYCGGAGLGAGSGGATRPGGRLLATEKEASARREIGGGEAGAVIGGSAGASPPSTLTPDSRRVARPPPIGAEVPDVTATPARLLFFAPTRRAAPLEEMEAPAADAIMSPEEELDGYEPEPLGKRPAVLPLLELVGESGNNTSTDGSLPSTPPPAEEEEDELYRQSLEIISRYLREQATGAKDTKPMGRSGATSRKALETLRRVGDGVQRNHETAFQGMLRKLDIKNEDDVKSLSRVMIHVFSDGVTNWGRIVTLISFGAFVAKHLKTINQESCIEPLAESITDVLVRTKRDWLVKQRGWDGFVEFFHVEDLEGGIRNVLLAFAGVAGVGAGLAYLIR
Sequence of Bcl-2-like protein 1 (Q07817 whole entry): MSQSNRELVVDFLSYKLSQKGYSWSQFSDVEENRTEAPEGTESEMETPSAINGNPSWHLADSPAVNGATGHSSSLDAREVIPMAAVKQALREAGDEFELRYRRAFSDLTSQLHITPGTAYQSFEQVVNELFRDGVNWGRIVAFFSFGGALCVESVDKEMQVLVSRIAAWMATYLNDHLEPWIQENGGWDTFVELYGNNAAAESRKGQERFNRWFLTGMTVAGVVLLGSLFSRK
Sequence of Apoptosis regulator Bcl-2 (P10415 whole entry): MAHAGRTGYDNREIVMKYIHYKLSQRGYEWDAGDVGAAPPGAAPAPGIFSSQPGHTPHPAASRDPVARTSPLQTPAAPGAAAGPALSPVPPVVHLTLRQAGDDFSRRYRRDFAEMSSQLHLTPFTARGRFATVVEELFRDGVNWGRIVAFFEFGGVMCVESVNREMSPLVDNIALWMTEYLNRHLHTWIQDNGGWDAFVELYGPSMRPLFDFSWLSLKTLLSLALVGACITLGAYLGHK

As usually defined, the pKi is the negative decadic logarithm of the Ki, by convention in mol/L. The low end stands for a large Ki, the high end for a small Ki. Regarding `O=C(O)c1c(CCCOc2cccc3ccccc23)c2cccc3c2n1CCS3`, the pKi is under 4.70 in assay [1], 6.92 in assay [2] and 5.51 in assay [3].
Molecule `CC1Cn2c(C(=O)O)cc3cccc(c32)S1` (centres undefined) showed a pKi in assay [2] of 4.46.
Regarding `O=C(O)c1cc2cccc3c2n1CCS3`, the pKi in assay [2] was 4.29. This pKi and that of the molecule before are within 0.2 log units of each other.
On the same count and under the same terms, for `O=C(O)c1cc2cccc3c2n1CCC3` the value was 3.88.
On the same count and under the same terms, the result for `Cc1c(C(=O)O)n2c3c(cccc13)SCC2` reads 4.74.
Same read-out and setting: the result for `Cc1c(C(=O)O)n2c3c(cccc13)CCC2` reads 4.05; that for `Cc1c(C(=O)O)n2c3c(cccc13)OCC2`, 4.74; that for `O=C(O)c1c(CCOc2cccc3ccccc23)c2cccc3c2n1CCS3`, 5.52.
As to `O=C(O)c1c(CCOc2cccc3ccccc23)c2cccc3c2n1CCC3`, the pKi is under 4.70 in assay [1] and 5.40 in assay [2].
On to `O=C(O)c1c(CCOc2cccc3ccccc23)c2cccc3c2n1CCO3`, for which the figures for the pKi in assay [1] and in assay [2] were 4.90 and 5.80, respectively.
The matching figures for `O=C(O)c1c(CCCOc2cccc3ccccc23)c2cccc3c2n1CCC3`: under 4.70 and 6.51.
The matching figures for `O=C(O)c1c(CCCOc2cccc3ccccc23)c2cccc3c2n1CCO3`: 5.72 and 6.96.
The matching figures for `O=C(O)c1c(CCCOc2cccc3ccccc23)c2cccc3c2n1CCS3(=O)=O`: under 4.70 and 7.06.
Turning to `O=C(O)c1c(CCCOc2cccc3ccccc23)c2cccc3c2n1CCCS3`, the pKi in assay [1] was 5.13; in assay [2], 6.77; in assay [3] it was 5.00.
Taken in the same sequence, the figures for `O=C(O)c1c(CCCOc2cccc3ccccc23)c2cccc3c2n1CCC[S+]3[O-]` (centres undefined) were under 4.70, 7.13 and 4.80.
The matching figures for `O=C(O)c1c(CCCOc2cccc3ccccc23)c2cccc3c2n1CCCS3(=O)=O`: under 4.70, 7.21 and 4.93.
For the molecule `O=C(O)c1c(CCCOc2cccc3c2CCCC3)c2cccc3c2n1CCS3`, the pKi in assay [1] is 5.52; in assay [2] it was 6.82.
As to `O=C(O)c1c(CCCOc2ccc(Cl)c3ccccc23)c2cccc3c2n1CCS3`, the pKi in assay [1] is 5.33; in assay [3] it was 5.96.
Take `O=C(O)c1c(CCCOc2ccc3c(c2)CCCC3)c2cccc3c2n1CCS3`: the results for the pKi in assay [1], in assay [2] and in assay [3] were under 4.70, 6.39 and 5.36, respectively.
Taken in the same sequence, the figures for `Cc1cc(OCCCc2c(C(=O)O)n3c4c(cccc24)SCC3)ccc1Cl` were under 4.70, 6.68 and 5.20.
Take `Cc1cc(OCCCc2c(C(=O)O)n3c4c(cccc24)SCC3)cc(C)c1Cl`: the negative-log Ki (pKi) in assay [1] is under 4.70; in assay [3], 5.64.
`Cc1cc(OCCCc2c(C(=O)O)n3c4c(cccc24)CCC3)cc(C)c1Cl` showed a pKi in assay [2] of 6.96.
Take `Cc1cc(OCCCc2c(C(=O)O)n3c4c(cccc24)OCC3)cc(C)c1Cl`: the negative-log Ki (pKi) in assay [2] is 7.19.
`Cc1cc(OCCCc2c(C(=O)O)n3c4c(cccc24)SCCC3)cc(C)c1Cl` gave a pKi in assay [1] of under 4.70.
As for `Cc1cc(OCCCc2c(C(=O)O)n3c4c(c(Cl)ccc24)CCC3)cc(C)c1Cl`, the figures for the pKi in assay [1] and in assay [2] were 5.28 and 8.52, respectively.
Consider `Cc1cc(OCCCc2c(C(=O)O)n3c4c(c(Cl)ccc24)OCC3)cc(C)c1Cl`, for which, in assay [1], the pKi was under 4.70.
In assay [4], `COCCCc1c(C(=O)O)n(CCN2CCOCC2)c2c(-c3c(C)nn(C)c3COc3ccc(N4CCN(S(=O)(=O)N(C)C)CC4)cc3)cccc12` showed a pKi of 9.34.
`O=C(O)c1cc2ccccc2[nH]1` [INDOLE-2-CARBOXYLIC ACID]: in assay [2], the pKi was under 3.00.

(Values after ChEMBL document CHEMBL3425420 (J Med Chem, 2015).)
